The nature of assay [1]: Displacement of [3H]prazosin from alpha1 adrenoceptor in rat cortex membrane. Format: cell membranes. In a few lines: (§1)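 Competitive radioligand binding on rat cerebral cortex membranes. IC50 was converted to Ki by Cheng–Prusoff, Ki = IC50/(1+[L]/Kd). Ki is the mean of three separate experiments, each run in triplicate.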
The species entered for assay [2] is Rattus norvegicus. The assay can be described thus: Ratio of Ki for alpha2 adrenoceptor in rat cortex membrane to Ki for alpha1 adrenoceptor in rat cortex membrane. Format: cell membranes.
Assay [3] is described as follows: Displacement of [3H]rauwolscine from alpha2 adrenoceptor in rat cortex membrane. It is filed as cell membranes. In a few lines: as §1
The target of assay [4] is T1, Sodium-dependent serotonin transporter (Homo sapiens, UniProt P31645). It is filed as cell membranes.
Target sequence in this assay (P31645 whole entry): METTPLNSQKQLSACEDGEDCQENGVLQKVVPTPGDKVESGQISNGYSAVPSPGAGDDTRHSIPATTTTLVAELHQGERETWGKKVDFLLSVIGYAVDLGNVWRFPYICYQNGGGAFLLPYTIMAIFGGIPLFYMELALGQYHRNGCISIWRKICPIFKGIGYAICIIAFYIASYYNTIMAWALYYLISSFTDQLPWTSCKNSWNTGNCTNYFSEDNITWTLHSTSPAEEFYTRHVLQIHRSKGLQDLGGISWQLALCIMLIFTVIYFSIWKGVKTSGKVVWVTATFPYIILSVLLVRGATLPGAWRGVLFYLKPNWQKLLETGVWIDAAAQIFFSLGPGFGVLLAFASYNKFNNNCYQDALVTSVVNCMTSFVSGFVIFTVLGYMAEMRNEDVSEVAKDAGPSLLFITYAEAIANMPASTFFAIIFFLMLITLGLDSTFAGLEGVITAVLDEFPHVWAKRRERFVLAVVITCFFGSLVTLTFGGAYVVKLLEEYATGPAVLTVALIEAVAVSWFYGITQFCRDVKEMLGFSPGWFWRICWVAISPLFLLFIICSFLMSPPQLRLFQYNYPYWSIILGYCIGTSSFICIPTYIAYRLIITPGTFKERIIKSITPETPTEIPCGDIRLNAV
In assay [5] the target is T2, 5-hydroxytryptamine receptor 1A (Rattus norvegicus, UniProt P19327).
T2 sequence (P19327 whole entry): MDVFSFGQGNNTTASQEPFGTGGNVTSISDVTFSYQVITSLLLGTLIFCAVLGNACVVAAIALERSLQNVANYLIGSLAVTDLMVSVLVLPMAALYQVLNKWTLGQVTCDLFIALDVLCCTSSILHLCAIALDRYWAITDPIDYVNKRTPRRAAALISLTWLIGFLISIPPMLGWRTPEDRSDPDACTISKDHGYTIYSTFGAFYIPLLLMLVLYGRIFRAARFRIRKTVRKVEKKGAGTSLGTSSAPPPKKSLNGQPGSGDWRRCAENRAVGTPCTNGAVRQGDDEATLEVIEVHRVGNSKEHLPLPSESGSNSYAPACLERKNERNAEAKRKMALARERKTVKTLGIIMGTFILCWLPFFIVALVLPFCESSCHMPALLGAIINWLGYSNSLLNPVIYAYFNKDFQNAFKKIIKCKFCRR
The experiment in a line: Displacement of [3H]8-OH-DPAT from 5HT1A receptor in rat cortex membrane. Format: cell membranes. The procedure, abridged:
as §1

The species entered for assay [6] is Rattus norvegicus. The assay can be described thus: Ratio of Ki for 5HT1A receptor in rat cortex membrane to Ki for alpha1 adrenoceptor in rat cortex membrane. It is filed as cell membranes.
Assay [7] has as its target T1, Sodium-dependent serotonin transporter. The assay can be described thus: Displacement of [3H]paroxetine from SERT in human platelet membrane at 10 uM. It is filed as cell membranes. The procedure, abridged: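 Compounds were tested at 10 µM, with percent displacement recorded. Where obtainable, Ki was derived from IC50 by Cheng–Prusoff. Assays were run in triplicate.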
Target sequence in this assay (P31645 whole entry, looked up): as the sequence (P31645 whole entry) above

Assay [8] addresses 5-hydroxytryptamine receptor 2A (Homo sapiens, UniProt P28223). The experiment in a line: Displacement of [3H]ketanserine from 5HT2A receptor.

Ki, Ratio Ki and Activity data for 18 molecules are collected here from ChEMBL document CHEMBL1144183, “Synthesis and biological affinity of new imidazo- and indol-arylpiperazine derivatives: further validation of a pharmacophore model for alpha(1)-adrenoceptor antagonists” (Bioorg Med Chem Lett, 2008).

Chain of 5-hydroxytryptamine receptor 2A (P28223 whole entry): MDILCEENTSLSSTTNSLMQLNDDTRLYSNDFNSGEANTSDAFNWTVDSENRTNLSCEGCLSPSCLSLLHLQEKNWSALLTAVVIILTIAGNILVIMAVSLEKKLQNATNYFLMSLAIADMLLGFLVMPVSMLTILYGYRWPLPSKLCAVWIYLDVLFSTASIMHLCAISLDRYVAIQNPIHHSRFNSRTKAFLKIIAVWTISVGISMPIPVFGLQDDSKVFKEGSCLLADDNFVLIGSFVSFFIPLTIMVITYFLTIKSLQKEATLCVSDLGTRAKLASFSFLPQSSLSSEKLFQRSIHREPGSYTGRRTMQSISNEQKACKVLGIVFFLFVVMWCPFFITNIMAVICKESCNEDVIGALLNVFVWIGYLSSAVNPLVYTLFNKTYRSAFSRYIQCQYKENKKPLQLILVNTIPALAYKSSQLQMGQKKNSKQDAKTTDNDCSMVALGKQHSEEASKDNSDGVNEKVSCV

As to `CCOc1ccccc1N1CCN(CCNC(=O)Cn2nc(-n3ccnc3)ccc2=O)CC1`, the Ki in assay [1] stood at 0.234 µM; in assay [3] it was 3.14 µM; in assay [4], 5.98 µM; in assay [5], 1.15 µM. For the same molecule, the Ratio Ki in assay [2] turned out to be 13.4; in assay [6], 4.9.
Turning to `COc1ccccc1N1CCN(C(=O)CCCn2nc(-n3ccnc3)ccc2=O)CC1`, the Ki in assay [1] is 2.19 µM; in assay [3], 1.9 µM; in assay [4], more than 10 µM; in assay [5], 0.318 µM. In addition, the Ratio Ki in assay [2] came to 0.86; in assay [6] it was 0.14. The molecule further returned an Activity in assay [7] of 3%.
On to `O=c1ccc(-n2ccnc2)nn1CCCCN1CCN(c2ncccn2)CC1`, for which the Ki in assay [1] is 0.71 µM; in assay [3], 1.55 µM; in assay [4] it was more than 10 µM; in assay [5] it was 0.89 µM. Moreover, the Ratio Ki in assay [2] was 2.2; in assay [6], 1.25. Besides, the Activity in assay [7] turned out to be 5%.
Consider `CC(C)Oc1ccccc1N1CCN(CCCCn2nc(-n3ccc4ccccc43)ccc2=O)CC1`, for which the Ki in assay [1] stood at 0.0017 µM; in assay [3] it was 0.0201 µM; in assay [4], 1.04 µM; in assay [5] it was 0.0228 µM. The results for the Ratio Ki in assay [2] and in assay [6] were 12 and 13.6, respectively.
For the molecule `COc1cc2nc(N3CCN(C(=O)c4ccco4)CC3)nc(N)c2cc1OC` [PRAZOSIN], in assay [1], the Ki was 0.00024 µM.
As to `CC(C)Oc1ccccc1N1CCN(CCCCn2nc(-n3ccnc3)ccc2=O)CC1`, the Ki in assay [1] was 0.0004 µM; in assay [3] it was 0.044 µM; in assay [4], more than 10 µM; in assay [5], 0.0068 µM. Also, the values for the Ratio Ki in assay [2] and in assay [6] were 110 and 17, respectively. The Activity in assay [7] turned out to be 10%.
As to `CCOc1ccccc1N1CCN(CCCCn2nc(-n3ccc4ccccc43)ccc2=O)CC1`, the Ki in assay [1] came to 0.0011 µM; in assay [3] it was 0.0701 µM; in assay [4], 0.639 µM; in assay [5], 0.0277 µM. Moreover, the Ratio Ki in assay [2] turned out to be 62.6; in assay [6], 24.7.
In turn, `COC(=O)[C@H]1[C@H]2C[C@H]3c4[nH]c5ccccc5c4CCN3C[C@H]2CC[C@@H]1O` [RAUWOLSCINE] came in with an inhibition constant Ki in assay [3] of 0.004 µM.
For `O=c1ccc(-n2ccc3ccccc32)nn1CCCCN1CCN(c2cccc(C(F)(F)F)c2)CC1`, the Ki came to 0.06 µM in assay [1]; 0.462 µM in assay [3]; 0.083 µM in assay [8]; 0.109 µM in assay [4]; 0.062 µM in assay [5]. The figures for the Ratio Ki in assay [2] and in assay [6] were 7.7 and 1.03, respectively.
Regarding `CCOc1ccccc1N1CCN(CCCCn2nc(-n3ccnc3)ccc2=O)CC1`, the Ki in assay [1] was 0.0008 µM; in assay [3], 0.147 µM; in assay [4], more than 10 µM; in assay [5], 0.014 µM. Besides, the Ratio Ki is 163 in assay [2] and 15.5 in assay [6]. The same molecule gave an Activity in assay [7] of 15%.
For the molecule `O=c1ccc(-n2ccnc2)nn1CCCCN1CCN(c2cccc(C(F)(F)F)c2)CC1`, the Ki is 0.118 µM in assay [1]; 0.656 µM in assay [3]; 0.166 µM in assay [8]; 0.23 µM in assay [4]; 0.013 µM in assay [5]. The Ratio Ki in assay [2] worked out at 5.6.
In the case of `CCOc1ccccc1N1CCN(C(=O)CCCn2nc(-n3ccnc3)ccc2=O)CC1`, the Ki in assay [1] is 0.492 µM; in assay [3] it was 1.76 µM; in assay [4] it was more than 10 µM; in assay [5], 2.25 µM. Moreover, the values for the Ratio Ki in assay [2] and in assay [6] were 3.57 and 4.57, respectively. Besides, in assay [7], the Activity was determined as 11%.
On to `O=c1ccc(-n2ccc3ccccc32)nn1CCCCN1CCN(c2ccc3c(c2)OCCO3)CC1`, for which the Ki worked out at 0.014 µM in assay [1], 0.476 µM in assay [3], 0.177 µM in assay [4] and 0.627 µM in assay [5]. Besides, the Ratio Ki in assay [2] came to 34; in assay [6], 44.8.
Turning to `CC(C)Oc1ccccc1N1CCN(C(=O)CCCn2nc(-n3ccnc3)ccc2=O)CC1`, the Ki is 0.897 µM in assay [1], 1.34 µM in assay [3], more than 10 µM in assay [4] and 1.56 µM in assay [5]. Moreover, the Ratio Ki is 1.49 in assay [2] and 1.73 in assay [6]. Also, the Activity in assay [7] was 2%.
Consider `O=c1ccc(-n2ccc3ccccc32)nn1CCCCN1CCN(c2ncccn2)CC1`, for which the Ki was 0.019 µM in assay [1], 0.725 µM in assay [3], more than 10 µM in assay [4] and 0.21 µM in assay [5]. The Ratio Ki came out at 38.1 in assay [2] and 11.1 in assay [6]. The molecule also displayed an Activity in assay [7] of 25%.
On to `O=c1ccc(-n2ccnc2)nn1CCCCN1CCN(c2ccc3c(c2)OCCO3)CC1`, for which the Ki in assay [1] is 0.251 µM; in assay [3], 0.996 µM; in assay [4], more than 10 µM; in assay [5], 0.937 µM. Further, the Ratio Ki in assay [2] turned out to be 3.9; in assay [6], 3.73. In assay [7], this molecule registered an Activity of 26%.
On to `CC(C)Oc1ccccc1N1CCN(CCNC(=O)Cn2nc(-n3ccnc3)ccc2=O)CC1`, for which the Ki is 0.22 µM in assay [1], 1.96 µM in assay [3], more than 10 µM in assay [4] and 1.91 µM in assay [5]. Also, the figures for the Ratio Ki in assay [2] and in assay [6] were 8.89 and 8.7, respectively.
In the case of `COc1ccccc1N1CCN(CCNC(=O)Cn2nc(-n3ccnc3)ccc2=O)CC1`, the Ki is 0.688 µM in assay [1], 2.97 µM in assay [3], 3.46 µM in assay [4] and 2.07 µM in assay [5]. Also, the Ratio Ki is 4.3 in assay [2] and 3 in assay [6].
